According to ChEMBL document CHEMBL1132203, “Synthesis and biological properties of novel pyridinioalkanoyl thiolesters (PATE) as anti-HIV-1 agents that target the viral nucleocapsid protein zinc fingers” (J Med Chem, 1999):

Tests used:
[1] = tested on: Human immunodeficiency virus 1; test: Antiviral activity against HIV-1 infected CEM-SS cells was determined in XTT cytoprotection assay; assay type: functional, organism-based; conditions: Human immunodeficiency virus 1, CEM-SS
Method in brief: (§1)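 CEM-SS cells infected with HIV-1 RF at MOI 0.01, scored by XTT dye-reduction cytoprotection. EC50 is the concentration giving 50% protection of infected cells. IC50 is the concentration causing 50% cytotoxicity (growth inhibition). High test concentration 316 μM.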

[2] = tested on: Human immunodeficiency virus 1; test: Effective antiviral concentration against HIV-1 infected CEM-SS cells; assay type: functional, organism-based; conditions: Human immunodeficiency virus 1, CEM-SS; method in brief: as §1
[3] = tested on: Human immunodeficiency virus 1; test: Nucleocapsid p7 protein (NCp7) zinc finger domain reactivity was measured by Trp37 fluorescence assay expressed as the average decrease in relative fluorescence units over 30 min; assay type: functional
Method in brief: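 Recombinant HIV-1 NCp7 (pET3A construct expressed in E. coli BL21); intrinsic fluorescence of Trp37 in the C-terminal zinc finger monitored over 30 min after compound addition. Value is the mean fall in relative fluorescence units per minute across 30 min, taken as a readout of Zn ejection. Dithiane or DIBA-1 served as reference. Where glutathione pretreatment was used, 2 mM compound was held 2 h at 37 °C with 2–8 M excess reduced glutathione, then diluted 40-fold to 50 μM final compound.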

Row | SMILES | EC50 [2] [µM] | IC50 [1] [µM] | Activity [3] [RFU min-1]
1 | NS(=O)(=O)c1ccc(NS(=O)(=O)c2ccc(NC(=O)c3ccccc3SSc3ccccc3C(=O)Nc3ccc(S(=O)(=O)Nc4ccc(S(N)(=O)=O)cc4)cc3)cc2)cc1 | 2.3 | 43 | 
2 | O=C(Nc1ccc(S(=O)(=O)c2ccc([N+](=O)[O-])cc2)cc1)c1ccccc1SSc1ccccc1C(=O)Nc1ccc(S(=O)(=O)c2ccc([N+](=O)[O-])cc2)cc1 | 12.2 | > 316 | 2.9
3 | CC(=O)Nc1ccc(S(=O)(=O)Nc2ccc(S(=O)(=O)c3ccc(-n4sc5ccccc5c4=O)cc3)cc2)cc1 | 9.6 | 188 | 7.9
4 | NS(=O)(=O)c1ccc(CCNC(=O)c2ccccc2SSc2ccccc2C(=O)NCCc2ccc(S(N)(=O)=O)cc2)cc1 | 0.41 | 52.8 | 2.7
5 | CC(=O)Nc1ccc(S(=O)(=O)Nc2ccc(S(=O)(=O)c3ccc(NC(=O)c4ccccc4SSc4ccccc4C(=O)Nc4ccc(S(=O)(=O)c5ccc(NS(=O)(=O)c6ccc(NC(C)=O)cc6)cc5)cc4)cc3)cc2)cc1 | 1 | 12.7 | 5.9
6 | CC(=O)Nc1cccc(S(=O)(=O)c2cccc(NC(=O)c3ccccc3SC(=O)CCCC[n+]3ccccc3)c2)c1.[Br-] | 4.9 | 205 | 1.1
7 | CC(=O)NS(=O)(=O)c1ccc(NC(=O)c2cccc(NC(=O)CCCl)c2)cc1 | 38 | 103 | 3.9
8 | COc1ccc(C(=O)Sc2ccccc2C(=O)Nc2ccc(S(=O)(=O)NC(C)=O)cc2)cc1 | 2.8 | 43.7 | 3.5
9 | O=C(Nc1ccc(S(=O)(=O)c2ccc(NS(=O)(=O)Cc3ccccc3[N+](=O)[O-])cc2)cc1)c1ccccc1SSc1ccccc1C(=O)Nc1ccc(S(=O)(=O)c2ccc(NS(=O)(=O)Cc3ccccc3[N+](=O)[O-])cc2)cc1 | 12.3 | > 316 | 1.5
10 | NS(=O)(=O)c1ccc(CNC(=O)c2ccccc2SC(=O)CCCC[n+]2ccccc2)cc1.[Br-] | 1.1 | 55 | 1.4
11 | O=C(Nc1ccc(S(=O)(=O)c2ccc(NC(=O)c3ccccc3SSc3ccccc3C(=O)Nc3ccc(S(=O)(=O)c4ccc(NC(=O)c5cccs5)cc4)cc3)cc2)cc1)c1cccs1 | 12.2 | 190 | 
12 | Nc1cccc(S(=O)(=O)c2cccc(NC(=O)c3ccccc3SSc3ccccc3C(=O)Nc3cccc(S(=O)(=O)c4cccc(N)c4)c3)c2)c1 | 1 | 81.5 | 0.92
13 | CC(=O)Nc1cccc(S(=O)(=O)c2cccc(NC(=O)c3ccccc3SSc3ccccc3C(=O)Nc3cccc(S(=O)(=O)c4cccc(NC(C)=O)c4)c3)c2)c1 | 0.62 | 59.1 | 2
14 | COc1cc(NS(=O)(=O)c2ccc(NC(=O)c3ccccc3SSc3ccccc3C(=O)Nc3ccc(S(=O)(=O)Nc4cc(OC)nc(OC)n4)cc3)cc2)nc(OC)n1 | 2.1 | 52.5 | 
15 | O=c1c2ccccc2sn1-c1ccc(S(=O)(=O)c2ccc([N+](=O)[O-])cc2)cc1 |  | > 316 | 4.1
16 | CC(=O)NS(=O)(=O)c1ccc(NC(=O)c2ccccc2NC(=O)CCCl)cc1 |  | > 316 | 2
17 | O=C(CCCCBr)Sc1ccccc1C(=O)Nc1ccc(S(=O)(=O)c2ccc(NS(=O)(=O)Cc3ccccc3[N+](=O)[O-])cc2)cc1 |  | > 316 | 1.9
18 | O=C(Nc1ccc(S(=O)(=O)Nc2ccnn2-c2ccccc2)cc1)c1ccccc1SSc1ccccc1C(=O)Nc1ccc(S(=O)(=O)Nc2ccnn2-c2ccccc2)cc1 | 0.33 | 19.5 | 
19 | O=C(Nc1ccc(S(=O)(=O)Nc2cnc3ccccc3n2)cc1)c1ccccc1SSc1ccccc1C(=O)Nc1ccc(S(=O)(=O)Nc2cnc3ccccc3n2)cc1 | 0.72 | 22.2 | 
20 | CC(=O)NS(=O)(=O)c1ccc(NC(=O)c2ccccc2NC(=O)CCCC[n+]2ccccc2)cc1.[Br-] |  | > 316 | 2.6
21 | NS(=O)(=O)c1ccc(-n2sc3ccccc3c2=O)cc1 |  | 16.2 | 
22 | O=C(NS(=O)(=O)c1ccc(NC(=O)c2ccccc2SSc2ccccc2C(=O)Nc2ccc(S(=O)(=O)NC(=O)c3ccccc3)cc2)cc1)c1ccccc1 | 3.8 | 54.1 | 
23 | CC(=O)NS(=O)(=O)c1ccc(NC(=O)c2ccccc2NC(=O)CCl)cc1 |  | 202 | 0.3

Continued, in another order:

Row | EC50 [2] [µM] | SMILES | IC50 [1] [µM] | Activity [3] [RFU min-1]
24 | 4.2 | COc1ccc(NS(=O)(=O)c2ccc(NC(=O)c3ccccc3SSc3ccccc3C(=O)Nc3ccc(S(=O)(=O)Nc4ccc(OC)nn4)cc3)cc2)nn1 | 53.8 | 
25 | 2.5 | Cc1noc(NS(=O)(=O)c2ccc(NC(=O)c3ccccc3SSc3ccccc3C(=O)Nc3ccc(S(=O)(=O)Nc4onc(C)c4C)cc3)cc2)c1C | 44.2 | 
26 | 2.9 | O=C(Nc1ccc(S(=O)(=O)Nc2ccc(Cl)nn2)cc1)c1ccccc1SSc1ccccc1C(=O)Nc1ccc(S(=O)(=O)Nc2ccc(Cl)nn2)cc1 | 18.3 | 
27 | 8.7 | Cc1cc(NS(=O)(=O)c2ccc(-n3sc4ccccc4c3=O)cc2)no1 | 54.6 | 
28 | 1 | O=C(Nc1ccc(S(=O)(=O)Nc2nccs2)cc1)c1ccccc1SSc1ccccc1C(=O)Nc1ccc(S(=O)(=O)Nc2nccs2)cc1 | 18 | 
29 | 7.1 | O=c1c2ccccc2sn1-c1ccc(S(=O)(=O)Nc2ccc(Cl)nn2)cc1 | 19.2 | 
30 | 7.6 | COc1cc(NS(=O)(=O)c2ccc(-n3sc4ccccc4c3=O)cc2)nc(OC)n1 | 56.6 | 
31 | 2.4 | Cc1nc(NS(=O)(=O)c2ccc(NC(=O)c3ccccc3SSc3ccccc3C(=O)Nc3ccc(S(=O)(=O)Nc4nc(C)c(C)o4)cc3)cc2)oc1C | 46.4 | 
32 | 1.9 | Cc1cc(NS(=O)(=O)c2ccc(NC(=O)c3ccccc3SSc3ccccc3C(=O)Nc3ccc(S(=O)(=O)Nc4cc(C)on4)cc3)cc2)no1 | 27.6 | 
33 | 12.6 | CC(=O)NS(=O)(=O)c1ccc(-n2sc3ccccc3c2=O)cc1 | 34 | 
34 | 9.3 | O=C(NS(=O)(=O)c1ccc(-n2sc3ccccc3c2=O)cc1)c1ccccc1 | 49.5 | 
35 | 12.8 | Cc1noc(NS(=O)(=O)c2ccc(-n3sc4ccccc4c3=O)cc2)c1C | 39 | 
36 | 111 | N=C(N)NS(=O)(=O)c1ccc(NC(=O)c2ccccc2SSc2ccccc2C(=O)Nc2ccc(S(=O)(=O)N=C(N)N)cc2)cc1 | > 316 | 
37 | 2.1 | COc1cnc(NS(=O)(=O)c2ccc(NC(=O)c3ccccc3SSc3ccccc3C(=O)Nc3ccc(S(=O)(=O)Nc4ncc(OC)cn4)cc3)cc2)nc1 | 55.5 | 
38 | 1.5 | CC(=O)NS(=O)(=O)c1ccc(NC(=O)c2ccccc2SSc2ccccc2C(=O)Nc2ccc(S(=O)(=O)NC(C)=O)cc2)cc1 | > 200 | 
39 | 1.6 | Cc1cc(C)nc(NS(=O)(=O)c2ccc(NC(=O)c3ccccc3SSc3ccccc3C(=O)Nc3ccc(S(=O)(=O)Nc4nc(C)cc(C)n4)cc3)cc2)n1 | 32.2 | 

Row | EC50 [2] [µM] | SMILES | IC50 [1] [µM] | Activity [3] [RFU min-1]
40 | 6.5 | O=c1c2ccccc2sn1-c1ccc(S(=O)(=O)Nc2ncccn2)cc1 | 50.8 | 
41 | 6.2 | NS(=O)(=O)c1ccc(NS(=O)(=O)c2ccc(-n3sc4ccccc4c3=O)cc2)cc1 | 18.1 | 
42 | 1.9 | Cc1cc(NS(=O)(=O)c2ccc(NC(=O)c3ccccc3SSc3ccccc3C(=O)Nc3ccc(S(=O)(=O)Nc4cc(C)nc(C)n4)cc3)cc2)nc(C)n1 | 18.2 | 
43 | 7.8 | Cc1nnc(NS(=O)(=O)c2ccc(-n3sc4ccccc4c3=O)cc2)s1 | 17.3 | 
44 | 1.1 | O=C(Nc1ccc(S(=O)(=O)Nc2ccccn2)cc1)c1ccccc1SSc1ccccc1C(=O)Nc1ccc(S(=O)(=O)Nc2ccccn2)cc1 | 17.8 | 
45 | 6.5 | Cc1cc(NS(=O)(=O)c2ccc(-n3sc4ccccc4c3=O)cc2)nc(C)n1 | 39.7 | 
46 | 4.2 | Cc1ccnc(NS(=O)(=O)c2ccc(NC(=O)c3ccccc3SSc3ccccc3C(=O)Nc3ccc(S(=O)(=O)Nc4nccc(C)n4)cc3)cc2)n1 | 56.7 | 
47 | 9.2 | O=c1c2ccccc2sn1-c1ccc(S(=O)(=O)Nc2cnc3ccccc3n2)cc1 | 54.7 | 
48 | 2 | O=C(Nc1ccc(S(=O)(=O)Nc2ncccn2)cc1)c1ccccc1SSc1ccccc1C(=O)Nc1ccc(S(=O)(=O)Nc2ncccn2)cc1 | 46.4 | 
49 | 1.6 | COc1cc(NS(=O)(=O)c2ccc(NC(=O)c3ccccc3SSc3ccccc3C(=O)Nc3ccc(S(=O)(=O)Nc4cc(OC)ncn4)cc3)cc2)ncn1 | 46.5 | 
50 | 6.9 | Cc1cc(C)nc(NS(=O)(=O)c2ccc(-n3sc4ccccc4c3=O)cc2)n1 | 17.1 | 
51 | 17.8 | COc1cnc(NS(=O)(=O)c2ccc(-n3sc4ccccc4c3=O)cc2)nc1 | 57.6 | 
52 | 0.85 | NS(=O)(=O)c1ccc(NC(=O)c2ccccc2SSc2ccccc2C(=O)Nc2ccc(S(N)(=O)=O)cc2)cc1 | 217 | 
53 | 22.6 | COc1ccc(NS(=O)(=O)c2ccc(-n3sc4ccccc4c3=O)cc2)nn1 | 55.3 | 
54 | 3.4 | Cc1nnc(NS(=O)(=O)c2ccc(NC(=O)c3ccccc3SSc3ccccc3C(=O)Nc3ccc(S(=O)(=O)Nc4nnc(C)s4)cc3)cc2)s1 | 18.6 | 
55 | 8.8 | Cc1ccnc(NS(=O)(=O)c2ccc(-n3sc4ccccc4c3=O)cc2)n1 | 57.4 | 
